Measurements from ChEMBL document CHEMBL1629527, “In vitro antifungal activities of bis(alkylpyridinium)alkane compounds against pathogenic yeasts and molds” (Antimicrob Agents Chemother, 2010).

What was measured:
[1] = system: Cryptococcus gattii species complex; test: Antifungal activity against Cryptococcus gattii after 24 to 72 hrs by broth microdilution method; type: functional, Cryptococcus bacillisporus
Outline: (§1)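 Broth microdilution MIC per CLSI M27-A3 (yeasts) or M38-A2 (molds). RPMI 1640 with L-glutamine, without bicarbonate, buffered to pH 7.0 with 0.165 M MOPS. Final test range for the compounds was 0.175–87.5 μM. Incubation at 35°C with visual reading at 24–72 h. MIC was the lowest concentration giving 100% inhibition versus the growth control (azoles 50% or 100%, by organism). Each isolate was run in duplicate in two independent experiments.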

[2] = system: Cryptococcus gattii species complex; test: Antifungal activity against Cryptococcus gattii 05-200122 after 24 to 72 hrs by broth microdilution method; type: functional, Cryptococcus bacillisporus; outline: as §1
Aspergillus flavus [3] = test: Antifungal activity against Aspergillus flavus 05-203758 after 24 to 72 hrs by broth microdilution method; type: functional; outline: as §1
Candida tropicalis [4] = test: Antifungal activity against Candida tropicalis 04-202361 after 24 to 72 hrs by broth microdilution method; type: functional; outline: as §1
[5] = system: Meyerozyma guilliermondii; test: Antifungal activity against Candida guilliermondii after 24 to 72 hrs by broth microdilution method; type: functional; outline: as §1
Cryptococcus neoformans [6] = test: Antifungal activity against Cryptococcus neoformans 05-202523 after 24 to 72 hrs by broth microdilution method; type: functional; outline: as §1
Candida albicans [7] = test: Antifungal activity against Candida albicans after 24 to 72 hrs by broth microdilution method; type: functional
Outline: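 CLSI M27-A3 broth microdilution for yeasts in RPMI 1640 with L-glutamine and no bicarbonate, buffered with 0.165 M MOPS to pH 7.0. Compounds were dissolved in water and tested at 0.175–87.5 μM final, 35°C. MIC was read visually at 24–72 h as 100% inhibition versus growth control. For MFC, 30 μl from clear wells went onto SDA at 35°C for 48–72 h, reading the lowest concentration without colonies. Duplicates, two independent runs.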

Candida parapsilosis [8] = test: Antifungal activity against Candida parapsilosis ATCC 22019 after 24 to 72 hrs by broth microdilution method; type: functional; conditions: Lodderomyces parapsilosis; outline: as §1
Candida tropicalis [9] = test: Antifungal activity against Candida tropicalis after 24 to 72 hrs by broth microdilution method; type: functional; outline: as §1
Pichia kudriavzevii [10] = test: Antifungal activity against Candida krusei 04-202328 after 24 to 72 hrs by broth microdilution method; type: functional; outline: as §1
Pichia kudriavzevii [11] = test: Antifungal activity against Candida krusei after 24 to 72 hrs by broth microdilution method; type: functional; outline: as §1
[12] = Antifungal activity against Paecilomyces lilacinus 05-200601 after 24 to 72 hrs by broth microdilution method; type: functional; conditions: Purpureocillium lilacinum
Outline: (§2)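 Mold isolates subcultured on potato dextrose agar, then tested by CLSI M38-A2 broth microdilution in RPMI 1640 (L-glutamine, no bicarbonate) buffered to pH 7.0 with 0.165 M MOPS. Compounds were dissolved in water and tested at a final 0.175–87.5 μM. Plates were incubated at 35°C. MIC was read visually as the lowest concentration giving 100% inhibition versus the growth control. Each isolate was run in duplicate in two independent experiments.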

Candida albicans [13] = test: Antifungal activity against Candida albicans ATCC 10231 after 24 to 72 hrs by broth microdilution method; type: functional; outline: as §1
Lichtheimia corymbifera = test: Antifungal activity against Absidia corymbifera 04-200170 after 24 to 72 hrs by broth microdilution method; type: functional; outline: as §1
Candida dubliniensis = test: Antifungal activity against Candida dubliniensis after 24 to 72 hrs by broth microdilution method; type: functional; outline: as §1
Rhizopus arrhizus = test: Antifungal activity against Rhizopus oryzae 05-203111 after 24 to 72 hrs by broth microdilution method; type: functional; outline: as §2
Candida parapsilosis [14] = test: Antifungal activity against Candida parapsilosis after 24 to 72 hrs by broth microdilution method; type: functional; conditions: Lodderomyces parapsilosis; outline: as §1
Aspergillus flavus [15] = test: Antifungal activity against Aspergillus flavus ATCC 204304 after 48 to 72 hrs; type: functional
Outline: (§3)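 MFC: after the MIC read, 30-μl aliquots from each well without visible growth were plated onto Sabouraud dextrose agar and incubated at 35°C. Reading was at 48–72 h for yeasts and up to 7 days for molds. MFC was the lowest concentration with no colonies.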

Nakaseomyces glabratus [16] = test: Antifungal activity against Candida glabrata 04-202345 after 24 to 72 hrs by broth microdilution method; type: functional; outline: as §1
Nakaseomyces glabratus [17] = test: Antifungal activity against Candida glabrata after 48 to 72 hrs; type: functional; outline: as §3
Candida parapsilosis [18] = test: Antifungal activity against Candida parapsilosis 04-202398 after 24 to 72 hrs by broth microdilution method; type: functional; conditions: Lodderomyces parapsilosis; outline: as §1
Aspergillus terreus = test: Antifungal activity against Aspergillus terreus 05-202844 after 24 to 72 hrs by broth microdilution method; type: functional; outline: as §1
Nakaseomyces glabratus [19] = test: Antifungal activity against Candida glabrata after 24 to 72 hrs by broth microdilution method; type: functional; outline: as §1
Cryptococcus neoformans [20] = test: Antifungal activity against Cryptococcus neoformans ATCC 90112 after 24 to 72 hrs by broth microdilution method; type: functional; outline: as §1
Cryptococcus neoformans [21] = test: Antifungal activity against Cryptococcus neoformans after 24 to 72 hrs by broth microdilution method; type: functional; outline: as §1
Pichia kudriavzevii [22] = test: Antifungal activity against Candida krusei after 48 to 72 hrs; type: functional; outline: as §3
Fusarium solani = test: Antifungal activity against Fusarium solani 04-203102 after 24 to 72 hrs by broth microdilution method; type: functional; outline: as §2
Scedosporium apiospermum = test: Antifungal activity against Scedosporium apiospermum 05-203100 after 24 to 72 hrs by broth microdilution method; type: functional; outline: as §2
[23] = system: Cunninghamella bertholletiae; test: Antifungal activity against Cunninghamella bertholletiae 99-12187 after 24 to 72 hrs by broth microdilution method; type: functional; outline: as §1
Aspergillus flavus [24] = test: Antifungal activity against Aspergillus flavus ATCC 204304 after 24 to 72 hrs by broth microdilution method; type: functional; outline: as §1
[25] = system: Cryptococcus gattii species complex; test: Antifungal activity against Cryptococcus gattii after 48 to 72 hrs; type: functional, Cryptococcus bacillisporus; outline: as §3
Candida tropicalis [26] = test: Antifungal activity against Candida tropicalis after 48 to 72 hrs; type: functional; outline: as §3
Candida parapsilosis [27] = test: Antifungal activity against Candida parapsilosis after 48 to 72 hrs; type: functional; outline: as §3
Aspergillus fumigatus = test: Antifungal activity against Aspergillus fumigatus 05-203114 after 24 to 72 hrs by broth microdilution method; type: functional; outline: as §1
Exophiala spinifera = test: Antifungal activity against Exophiala spinifera 03-200803 after 24 to 72 hrs by broth microdilution method; type: functional; outline: as §2

## CCCCCc1cc[n+](CCCCCCCCCCCC[n+]2ccc(CCCCC)cc2)cc1.[Cl-].[Cl-]
[1]
  MIC: 1.06 µg/mL
  MIC50: 0.75 µg/mL
  MIC90: 1.48 µg/mL
[2]
  MIC: 0.74 µg/mL
Aspergillus flavus [3]
  MIC: 47.3 µg/mL
Candida tropicalis [4]
  MIC: 0.74 µg/mL
[5]
  MIC: 0.569 µg/mL
  MIC50: 0.38 µg/mL
  MIC90: 0.75 µg/mL
Cryptococcus neoformans [6]
  MIC: 47.3 µg/mL
Candida albicans [7]
  MIC50: 1.48 µg/mL
  MIC90: 1.48 µg/mL
Candida parapsilosis [8]
  MIC: 0.74 µg/mL
Candida tropicalis [9]
  MIC: 0.702 µg/mL
  MIC50: 0.75 µg/mL
  MIC90: 0.75 µg/mL
Pichia kudriavzevii [10]
  MIC: 11.8 µg/mL
Pichia kudriavzevii [11]
  MIC: 2.25 µg/mL
  MIC50: 2.96 µg/mL
  MIC90: 5.91 µg/mL
[12]
  MIC: > 47.3 µg/mL
Candida albicans [13]
  MIC: 1.48 µg/mL
Lichtheimia corymbifera
  MIC: > 47.3 µg/mL
Candida dubliniensis
  MIC: 0.805 µg/mL
  MIC50: 0.75 µg/mL
  MIC90: 0.75 µg/mL
Rhizopus arrhizus
  MIC: 1.48 µg/mL
Candida parapsilosis [14]
  MIC: > 47 µg/mL
  MIC50: > 47 µg/mL
  MIC90: > 47 µg/mL
Aspergillus flavus [15]
  MFC: 47.3 µg/mL
Nakaseomyces glabratus [16]
  MIC: 1.48 µg/mL
Nakaseomyces glabratus [17]
  MFC50: 1.48 µg/mL
  MFC90: 1.48 µg/mL
Nakaseomyces glabratus [17]; Nakaseomyces glabratus
  MFC: 0.38 µg/mL
Candida parapsilosis [18]
  MIC: 47.3 µg/mL
Aspergillus terreus
  MIC: 5.9 µg/mL
Nakaseomyces glabratus [19]
  MIC: 0.701 µg/mL
  MIC50: 0.75 µg/mL
  MIC90: 0.75 µg/mL
Cryptococcus neoformans [20]
  MIC: 1.48 µg/mL
Cryptococcus neoformans [21]
  MIC: 2.41 µg/mL
  MIC50: 1.48 µg/mL
  MIC90: 5.91 µg/mL
Pichia kudriavzevii [22]
  MFC50: 2.96 µg/mL
  MFC90: 5.91 µg/mL
Pichia kudriavzevii [22]; Pichia kudriavzevii
  MFC: 0.38 µg/mL
Fusarium solani
  MIC: 47.3 µg/mL
Scedosporium apiospermum
  MIC: 2.96 µg/mL
[23]
  MIC: 47.3 µg/mL
Aspergillus flavus [24]
  MIC: 23.7 µg/mL
[25]
  MFC50: 1.48 µg/mL
  MFC90: 1.48 µg/mL
[25]; Cryptococcus gattii species complex
  MFC: 0.75 µg/mL
Candida tropicalis [26]
  MFC50: 0.75 µg/mL
  MFC90: 0.75 µg/mL
Candida tropicalis [26]; Candida tropicalis
  MFC: 0.38 µg/mL
Candida parapsilosis [27]
  MFC50: >47 µg/mL
  MFC90: >47 µg/mL
Candida parapsilosis [27]; Lodderomyces parapsilosis
  MFC: > 47 µg/mL
Aspergillus fumigatus
  MIC: 47.3 µg/mL
Exophiala spinifera
  MIC: 0.37 µg/mL
